According to EPA's CvTdb concentration-time database:

Experiments:
Rat [1] = assay: concentration in plasma after dosing; conditions: 5 min; dosed: Wyeth-14643; 2.0 mg/kg; oral; Male; Sprague-Dawley
Rat [2] = assay: concentration in plasma after dosing; conditions: dosed: Wyeth-14643, 2.0 mg/kg, oral, Male, Sprague-Dawley
Rat [3] = assay: concentration in plasma after dosing; conditions: 5 min; dosed: Wyeth-14643; 2.0 mg/kg; iv; Male; Sprague-Dawley
Rat [4] = assay: concentration in plasma after dosing; conditions: 4 h; dosed: Wyeth-14643; 5.0 mg/kg; oral; Male; Sprague-Dawley
Rat [5] = assay: concentration in thymus after dosing; conditions: 5 h; dosed: Bis 2-Chloroethoxy Methane; 20 mg/kg; iv; Female; F344
Rat [6] = assay: concentration in heart after dosing; conditions: 3 h; dosed: Bis 2-Chloroethoxy Methane; 20 mg/kg; iv; Female; F344
Rat [7] = assay: concentration in plasma after dosing; conditions: 1 h; dosed: Bis 2-Chloroethoxy Methane; 40 mg/kg; iv; Male; Harlan Sprague Dawley
Rat [8] = assay: concentration in liver after dosing; conditions: 0.5 h; dosed: Fluorotelomer alcohol 8+2; 24 mg/kg; oral; Male; Harlan Sprague Dawley
Rat [9] = assay: concentration in plasma after dosing; conditions: dosed: Fluorotelomer alcohol 8+2, 12 mg/kg, oral, Male, Harlan Sprague Dawley
Rat [10] = assay: concentration in plasma after dosing; conditions: 10 h; dosed: Di-n-butyl phthalate; 50 mg/kg; oral; Male; Sprague-Dawley
Rat [11] = assay: concentration in plasma after dosing; conditions: 5 h; dosed: Di-n-butyl phthalate; 20 mg/kg; iv; Male; Sprague-Dawley
Rat [12] = assay: concentration in plasma after dosing; conditions: 20 min; dosed: Di-n-butyl phthalate; 20 mg/kg; iv; Male; Sprague-Dawley
Rat [13] = assay: concentration in plasma after dosing; conditions: 10 h; dosed: Di-n-butyl phthalate; 100 mg/kg; oral; Male; Sprague-Dawley
Rat [14] = assay: concentration in brain after dosing; conditions: 1848 h; dosed: Perfluorodecanoic acid; 10 mg/kg; oral; Female; Harlan Sprague Dawley
Rat [15] = assay: concentration in plasma after dosing; conditions: dosed: Perfluorodecanoic acid, 2 mg/kg, iv, Male, F344
Rat [16] = assay: concentration in plasma after dosing; conditions: 2520 h; dosed: Perfluorodecanoic acid; 2 mg/kg; iv; Male; F344
Rat [17] = assay: concentration in kidney after dosing; conditions: 1848 h; dosed: Perfluorodecanoic acid; 10 mg/kg; oral; Female; Harlan Sprague Dawley
Rat [18] = assay: concentration in plasma after dosing; conditions: 0.5 h; dosed: Primidone; 30 mg/kg; oral; Male; F344
Rat [19] = assay: concentration in plasma after dosing; conditions: 6 h; dosed: Primidone; 130 mg/kg; oral; Female; F344
Rat [20] = assay: concentration in heart after dosing; conditions: 3 h; dosed: Thiodiglycolic Acid; 20 mg/kg; iv; Female; Harlan Sprague Dawley
Rat [21] = assay: concentration in thymus after dosing; conditions: 2 h; dosed: Thiodiglycolic Acid; 20 mg/kg; iv; Male; Harlan Sprague Dawley
Rat [22] = assay: concentration in thymus after dosing; conditions: 5.333 h; dosed: Thiodiglycolic Acid; 20 mg/kg; iv; Male; Harlan Sprague Dawley
Rat [23] = assay: concentration in thymus after dosing; conditions: 6.667 h; dosed: Thiodiglycolic Acid; 20 mg/kg; iv; Female; Harlan Sprague Dawley
Rat [24] = assay: concentration in thymus after dosing; conditions: 2 h; dosed: Thiodiglycolic Acid; 20 mg/kg; iv; Female; Harlan Sprague Dawley
Rat [25] = assay: concentration in plasma after dosing; conditions: 1 h; dosed: Thiodiglycolic Acid; 20 mg/kg; iv; Male; Harlan Sprague Dawley
Rat [26] = assay: concentration in plasma after dosing; conditions: 40 min; dosed: Thiodiglycolic Acid; 20 mg/kg; iv; Female; Harlan Sprague Dawley
Rat [27] = assay: concentration in thymus after dosing; conditions: 2 h; dosed: Thiodiglycolic Acid; 20 mg/kg; iv; Female; Harlan Sprague Dawley; remark: listed apart in the source
Rat [28] = assay: concentration in plasma after dosing; conditions: 2 h; dosed: Thiodiglycolic Acid; 20 mg/kg; iv; Female; Harlan Sprague Dawley
Rat [29] = assay: concentration in plasma after dosing; conditions: dosed: dichloroacetic acid, 10 mg/kg, oral, Male, Harlan Sprague Dawley
Rat [30] = assay: concentration in plasma after dosing; conditions: dosed: dichloroacetic acid, 100 mg/kg, oral, Male, F344
Rat [31] = assay: concentration in plasma after dosing; conditions: 5 min; dosed: dichloroacetic acid; 10 mg/kg; iv; Male; F344
Rat [32] = assay: concentration in plasma after dosing; conditions: 20 min; dosed: dichloroacetic acid; 10 mg/kg; oral; Male; Harlan Sprague Dawley
human = conditions: dosed: trichloroethylene, 100 ppm, inhalation, duration: 4 hr, person
How it was run: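 Sampling and analytical methods are those of each source and frequently went unreported. The concentration-versus-time and amount-versus-time points were compiled from published in vivo toxicokinetic studies and two structured collections. Most were digitised from plot screenshots with WebPlotDigitizer, with others copied from tables, in the reported units.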

Cc1cccc(Nc2cc(Cl)nc(SCC(=O)O)n2)c1C
Conditions	concentration in plasma [ng/mL]
Rat [1]	405
Rat [3]	7290
Rat [4]	955

Rat [2]
Conditions	concentration in plasma [ng/mL]
2 h	656
7 h	120

ClCCOCOCCCl [Bis 2-Chloroethoxy Methane]
Conditions	concentration in heart [ng/g]	concentration in plasma [ng/mL]	concentration in thymus [ng/g]
Rat [5]	–	–	79.1
Rat [6]	158	–	–
Rat [7]	–	3100	–

OCCC(F)(F)C(F)(F)C(F)(F)C(F)(F)C(F)(F)C(F)(F)C(F)(F)C(F)(F)F [Fluorotelomer alcohol 8+2]
Conditions	concentration in liver [ng/g]
Rat [8]	7210

Rat [9]
Conditions	concentration in plasma [ng/mL]
0.5 h	274
9 h	10.3

CCCCOC(=O)c1ccccc1C(=O)O [Mono-n-butyl phthalate]
Conditions	concentration in plasma [ng/mL]
Rat [10]	797
Rat [11]	600
Rat [12]	21300
Rat [13]	2010

O=C(O)C(F)(F)C(F)(F)C(F)(F)C(F)(F)C(F)(F)C(F)(F)C(F)(F)C(F)(F)C(F)(F)F [Perfluorodecanoic acid]
Conditions	concentration in brain [ng/g]	concentration in kidney [ng/g]	concentration in plasma [ng/mL]
Rat [14]	752	–	–
Rat [16]	–	–	209
Rat [17]	–	11800	–

Rat [15]
Conditions	concentration in plasma [ng/mL]
5 min	7330
192 h	3130
2520 h	200

CCC1(c2ccccc2)C(=O)NC(=O)NC1=O [Phenobarbital]
Conditions	concentration in plasma [ng/mL]
Rat [18]	330
Rat [19]	2210

O=C(O)CSCC(=O)O [Thiodiglycolic Acid]
Conditions	concentration in heart [ng/g]	concentration in plasma [ng/mL]	concentration in thymus [ng/g]
Rat [20]	620	–	–
Rat [21]	–	–	2260
Rat [22]	–	–	471
Rat [23]	–	–	263
Rat [24]	–	–	2180
Rat [25]	–	2150	–
Rat [26]	–	4780	–
Rat [27]	–	–	1910
Rat [28]	–	1560	–

O=C(O)C(Cl)Cl [dichloroacetic acid]
concentration in plasma [ng/mL]
Conditions	2 h	5 min	10 min	50 min
Rat [29]	–	–	438	158
Rat [30]	57500	20900	–	–

Conditions	concentration in plasma [ng/mL]
Rat [31]	12400
Rat [32]	680

O=C(O)C(Cl)(Cl)Cl [trichloroacetic acid]
human
Conditions	amount in urine after dosing [mg]
1 h	0.21
2 h	0.25
4 h	0.57
8 h	2.37
12 h	1.32
16 h	0.93
24 h	2.15
36 h	4.32
48 h	8.17
60 h	7.79
72 h	7.83
84 h	6.95
96 h	4.34
108 h	4.56
120 h	3.32
132 h	3.23
144 h	4
156 h	2.44
168 h	1.44
180 h	2.55
